In brackets after ≈: the same amount, converted by molar mass. Activity calls are given as the source filed them. No cut-off for these calls is given here.
Key:
KB = assay: Cytostatic activity against human KB cells assessed as growth inhibition after 72 hrs by colorimetric method; format: functional; settings: read-out: ED50 (the source's name)
Outline: (§1)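 HeLa or KB cells at 10⁵ cells/mL in Minimal Medium Eagle with 10% fetal calf serum were incubated at 37 °C in Leighton tubes. After the cells attached (2-3 h), compound was added in sterile saline with 0.05% Tween 80, making up 10% of the final volume. After 72 h at 37 °C, growth was read as cell protein (Oyama–Eagle colorimetric method). 6-Mercaptopurine was the positive control. ED₅₀ was derived.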

HeLa = assay: Cytostatic activity against human HeLa cells assessed as growth inhibition after 72 hrs by colorimetric method; format: functional; settings: read-out: ED50 (the source's name); outline: as §1
Ehrlich [1] = assay: Irreversible inhibition of protein synthesis in mouse Ehrlich ascite carcinoma cells assessed as incorporation of [3H]proline at 10 ug/ml after 1.5 hrs by liquid scintillation spectrophotometer; format: functional, cell-based
Outline: (§2)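 For reversibility, Ehrlich ascites cells were preincubated 1.5 h at 37 °C with or without 10 μg/mL quinone. They were washed in saline at room temperature and resuspended in fresh Eagle Spinner medium. They were then incubated at 37 °C with radiolabelled glucose, thymidine, uridine or proline at the same amounts as the direct assay. Samples were taken over time to follow incorporation.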

Ehrlich [2] = assay: Inhibition of RNA synthesis in mouse Ehrlich ascite carcinoma cells assessed as incorporation of [3H]uridine after 1.5 hrs by liquid scintillation spectrophotometer; format: functional, cell-based
Outline: (§3)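 Ehrlich ascites cells were taken from mice bearing 7-day nonbloody tumors, washed in saline, and resuspended at 5×10⁵ cells/mL in Eagle Spinner medium with 10% fetal calf serum. They were stirred 1.5 h at 37 °C with compound and one labelled precursor: [¹⁴C]glucose 0.2 μCi, [³H]thymidine 0.1 μCi, [³H]uridine 0.5 μCi, or [³H]proline. Then 1 mL samples were diluted in cold saline and pelleted.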

Ehrlich [3] = assay: Irreversible inhibition of RNA synthesis in mouse Ehrlich ascite carcinoma cells assessed as incorporation of [3H]uridine at 10 ug/ml after 1.5 hrs by liquid scintillation spectrophotometer; format: functional, cell-based; outline: as §2
Ehrlich [4] = assay: Inhibition of DNA synthesis in mouse Ehrlich ascite carcinoma cells assessed as incorporation of [3H]thymidine after 1.5 hrs by liquid scintillation spectrophotometer; format: functional, cell-based; outline: as §3
Ehrlich [5] = assay: Inhibition of [3H]glucose uptake in mouse Ehrlich ascite carcinoma cells after 1.5 hrs by liquid scintillation spectrophotometer; format: functional, cell-based; settings: in the assay text read “[14C]glucose” for “[3H]glucose”; outline: as §3
Ehrlich [6] = assay: Inhibition of protein synthesis in mouse Ehrlich ascite carcinoma cells assessed as incorporation of [3H]proline after 1.5 hrs by liquid scintillation spectrophotometer; format: functional, cell-based; outline: as §3
Ehrlich [7] = assay: Irreversible inhibition of DNA synthesis in mouse Ehrlich ascite carcinoma cells assessed as incorporation of [3H]thymidine at 10 ug/ml after 1.5 hrs by liquid scintillation spectrophotometer; format: functional, cell-based; outline: as §2
Ehrlich [8] = assay: Irreversible inhibition of [3H]glucose uptake in mouse Ehrlich ascite carcinoma cells at 10 ug/ml after 1.5 hrs by liquid scintillation spectrophotometer; format: functional, cell-based; settings: in the assay text read “[14C]glucose” for “[3H]glucose”; outline: as §2

EC50 (KB)	EC50 (HeLa)	SMILES	inhibition (Ehrlich [1])	inhibition (Ehrlich [2])	inhibition (Ehrlich [3])	inhibition (Ehrlich [4])	inhibition (Ehrlich [5])	inhibition (Ehrlich [6])	inhibition (Ehrlich [7])	inhibition (Ehrlich [8])
> 100 µg/mL	> 100 µg/mL	COC(=O)C(C)n1n[n+]([O-])c2cc(C)c(C)cc21 (stereo not given)	–	–	–	–	–	–	–	–
> 100 µg/mL	> 100 µg/mL	Cc1cc2c(cc1C)[n+]([O-])nn2C	–	–	–	–	–	–	–	–
1.5 µg/mL (≈ 6.38 µM)	0.5 µg/mL (≈ 2.13 µM)	COC(=O)Cn1nc2c(n1)C(=O)C(C)=CC2=O	Active	Active	Active	Active	Active	Active	Active	Active
> 100 µg/mL	> 100 µg/mL	Cc1cc2c(cc1C)[n+]([O-])nn2Cc1ccccc1	–	–	–	–	–	–	–	–
3.5 µg/mL (≈ 13.3 µM)	0.9 µg/mL (≈ 3.42 µM)	COC(=O)C(C)n1nc2c(n1)C(=O)C(C)=C(C)C2=O (stereo not given)	–	Active	–	Active	Active	Active	–	–
3.5 µg/mL (≈ 13.1 µM)	0.8 µg/mL (≈ 2.99 µM)	CC1=C(C)C(=O)c2nn(Cc3ccccc3)nc2C1=O	–	Active	–	Active	Active	Active	–	–
2.5 µg/mL (≈ 14.1 µM)	0.3 µg/mL (≈ 1.69 µM)	CC1=CC(=O)c2nn(C)nc2C1=O	–	Active	–	Active	Active	Active	–	–
4 µg/mL (≈ 16 µM)	1 µg/mL (≈ 4.01 µM)	COC(=O)Cn1nc2c(n1)C(=O)C(C)=C(C)C2=O	–	Active	–	Active	Active	Active	–	–
0.1 µg/mL (≈ 0.657 µM)	0.1 µg/mL (≈ 0.657 µM)	Sc1ncnc2nc[nH]c12 [MERCAPTOPURINE ANHYDROUS]	–	–	–	–	–	–	–	–
3 µg/mL (≈ 15.7 µM)	0.5 µg/mL (≈ 2.62 µM)	CC1=C(C)C(=O)c2nn(C)nc2C1=O	–	Active	–	Active	Active	Active	–	–
> 100 µg/mL	> 100 µg/mL	COC(=O)Cn1n[n+]([O-])c2cc(C)c(C)cc21	–	–	–	–	–	–	–	–
